Source: ChEMBL document CHEMBL3227966, “Synthesis and antitumor and antiviral activities of 1-beta-D-arabinofuranosyl-2-amino-1,4(2H)-iminopyrimidine and its derivatives” (1979)
Calls of active or inactive are those of the source. The calls are words filed in the database; no cut-off is given here.

Legend:
[1] = system: Human alphaherpesvirus 1; experiment: Antiviral activity against Herpes simplex virus type 1 infected in human KB cells assessed as inhibition of virus-induced cytopathic effect after 72 hrs by microscopically; assay type: functional, organism-based
Procedure, shortened: (§1)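 KB monolayers (18-24 h) were exposed to about 320 CCID50 of virus, with compound added within 15 min. CPE (0-4) and cytotoxicity were scored microscopically after 72 h at 37 °C. Virus rating was the summed (virus control − treated) CPE across drug levels, halved at partially toxic levels. Ratings: 0.5 slight/none, 0.5-0.9 moderate, 1.0 marked.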

[2] = system: Suid alphaherpesvirus 1; experiment: Antiviral activity against Pseudorabies virus infected in human KB cells assessed as inhibition of virus-induced cytopathic effect after 72 hrs by microscopically; assay type: functional, organism-based
[3] = system: Vaccinia virus; experiment: Antiviral activity against Vaccinia virus infected in human KB cells assessed as inhibition of virus-induced cytopathic effect after 72 hrs by microscopically; assay type: functional, organism-based; conditions: Orthopoxvirus vaccinia
[4] = system: KB; experiment: Antiviral activity against Myxoma virus infected in human KB cells assessed as inhibition of virus-induced cytopathic effect after 72 hrs by microscopically; assay type: functional, cell-based; procedure, shortened: as §1
[5] = system: KB; experiment: Antiviral activity against rhinovirus type 13 infected in human KB cells assessed as inhibition of virus-induced cytopathic effect after 72 hrs by microscopically; assay type: functional, cell-based; conditions: Human rhinovirus A13; procedure, shortened: as §1
[6] = system: L1210; experiment: Antitumor activity against mouse L1210 cells allografted in BDF/1 mouse assessed as tumor weight reduction on day 5 at 600 mg/kg, ip qd treated 24 hrs after tumor implantation relative to control; assay type: functional, organism-based; set-up: dose 600 mg/kg
[7] = system: L1210; experiment: Antitumor activity against mouse L1210 cells allografted in BDF/1 mouse assessed as mouse survival at 600 mg/kg, ip qd treated 24 hrs after tumor implantation relative to control; assay type: functional; conditions: route intraperitoneal
Procedure, shortened: (§2)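 Female BDF1 mice, 6–8 per group, were inoculated ip with 1×10^5 viable L1210 cells. Drug was given ip once daily on days 1–5, starting 24 h after implant, in freshly prepared isotonic sterile saline. Controls received 0.2 mL saline. Read-outs were survivors (cures) and T/C, with survivors excluded from T/C. P values came from the Wilcoxon nonparametric method.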

[8] = system: L1210; experiment: Antitumor activity against mouse L1210 cells allografted in BDF/1 mouse assessed as […] at 600 mg/kg, ip qd treated 24 hrs after tumor implantation relative to control; assay type: functional; conditions: route intraperitoneal; procedure, shortened: as §2
[9] = system: L1210; experiment: Antitumor activity against mouse L1210 cells allografted in BDF/1 mouse assessed as mouse survival upto 60 days at 600 mg/kg, ip qd treated 24 hrs after tumor implantation relative to control; assay type: functional; procedure, shortened: as §2
[10] = system: L1210; experiment: Antitumor activity against mouse L1210 cells allografted DBA/2 mouse assessed as increase in life span; assay type: functional
[11] = system: Human alphaherpesvirus 1; experiment: Antiviral activity against Herpes simplex virus type 1 infected in Swiss albino mouse assessed as increase in mouse survival at 0.14 mg/kg, ic single dose after 6 hrs of infection relative to control; assay type: functional; conditions: Human alphaherpesvirus 1, 6 h
Procedure, shortened: (§3)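 Swiss albino mice, six per group, were infected intracerebrally with HSV-1 at about 10 LD50. Six hours later each received a single ic drug injection in Hank's balanced salt solution. Controls received the same volume of Hank's solution alone. Efficacy was the increase in number of survivors versus controls.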

[12] = system: Human alphaherpesvirus 1; experiment: Antiviral activity against Herpes simplex virus type 1 infected in Swiss albino mouse assessed as increase in mouse survival at 0.033 mg/kg, ic single dose after 6 hrs of infection relative to control; assay type: functional; conditions: Human alphaherpesvirus 1, 6 h; procedure, shortened: as §3
[13] = system: L1210; experiment: Antitumor activity against mouse L1210 cells allografted in BDF/1 mouse assessed as mouse survival upto 60 days at 400 mg/kg, ip qd treated 24 hrs after tumor implantation relative to control; assay type: functional, organism-based; set-up: dose 400 mg/kg
Procedure, shortened: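 BDF1 female mice, six to eight per group, inoculated ip with 1×10^5 viable L1210 cells. Drug was given ip once daily on days 1-5, starting 24 h after implant, in freshly prepared isotonic sterile saline. Controls received 0.2 mL saline. Read-out was survivors (cures) and T/C excluding survivors. P was derived by the Wilcoxon nonparametric method.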

[14] = system: L1210; experiment: Antitumor activity against mouse L1210 cells allografted in BDF/1 mouse assessed as mouse survival at 400 mg/kg, ip qd treated 24 hrs after tumor implantation relative to control; assay type: functional; conditions: route intraperitoneal; procedure, shortened: as §2
[15] = system: L1210; experiment: Antitumor activity against mouse L1210 cells allografted in BDF/1 mouse assessed as tumor weight reduction on day 5 at 400 mg/kg, ip qd treated 24 hrs after tumor implantation relative to control; assay type: functional, organism-based; set-up: dose 400 mg/kg
[16] = system: L1210; experiment: Antitumor activity against mouse L1210 cells allografted in BDF/1 mouse assessed as increase in life span at 600 mg/kg, ip qd treated 24 hrs after tumor implantation relative to control; assay type: functional; conditions: route intraperitoneal; procedure, shortened: as §2

Row | SMILES | inhibition [1] | inhibition [2] | inhibition [3] | inhibition [4] | inhibition [5] | inhibition [6] | Survival [7] [days] | T/C [8] | survival at 0.14 mg/kg [11] [%] | survival at 0.033 mg/kg [12] [%] | other results
1 | Nc1ccn([C@@H]2O[C@H](CO)[C@@H](OP(=O)(O)O)[C@@H]2O)c(=O)n1 | Active | Active | Active | Active | Active |  |  |  |  |  | 
2 | N=c1nc2n(cc1F)[C@@H]1O[C@H](CO)[C@@H](OP(=O)(O)O)[C@H]1O2 | Active |  |  |  |  |  |  |  |  |  | 
3 | N=c1ccn2c(n1)O[C@@H]1[C@H](O)[C@@H](CO)O[C@H]12 |  |  |  |  |  | Active | 24 | 2.81 |  |  | Activity [9]: inactive
4 | N=c1nc2n(cc1F)[C@@H]1O[C@H](CO)[C@@H](O)[C@H]1O2 |  |  |  |  |  |  |  |  |  |  | Activity [10]: 80%
5 | Nc1ccn([C@@H]2O[C@H](CO)[C@@H](O)[C@@H]2O)c(=O)n1 [CYTARABINE] | Active | Active | Active | Active |  |  |  |  | 40 | 0 | 
6 | N=c1ccn([C@@H]2O[C@H](CO)[C@@H](O)[C@@H]2O)c(N)n1 | Active | Active | Active | Active |  |  |  |  |  |  | Activity [13]: Active; Survival [14]: 60 days; inhibition [15]: Active
7 | N=c1ccn2c(n1)O[C@@H]1[C@H](OP(=O)(O)O)[C@@H](CO)O[C@H]12 | Active | Active | Active | Active | Active | Active | 17.5 | 2.07 | 40 | 0 | Activity [9]: inactive
8 | N=c1nc(N)n([C@@H]2O[C@H](CO)[C@@H](OP(=O)(O)O)[C@@H]2O)cc1F | Active | Active | Active | Active | inactive |  |  |  |  |  | 
9 | N=c1ccn([C@@H]2O[C@H](CO)[C@@H](OP(=O)(O)O)[C@@H]2O)c(N)n1 | Active | Active | Active | Active | inactive | Active | 22.5 | 2.44 | 50 | 0 | Activity [16]: 144%; survival at 600 mg/kg ([9]; route intraperitoneal): 33%
